Screening results deposited in PubChem by several laboratories.
This is a sample that favours compounds with a hit; in the whole collection about 4.8% have one here.
UPR XBP1 act – activators of adaptive XBP1 UPR arm, primary screen, cell-based, CHO-XBP1 luciferase reporter, luminescence, uHTS; IRE1-XBP1 UPR activation; percent of tunicamycin response, DMSO as zero; activation, % at 20 µM; 0.33% of 330,000 active; AID 463104, 2010;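 active = versus positive control, 20 µM dose yields 30% or more activation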;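 note: 100% = tunicamycin at 10 µg/mL and 0% = DMSO only wells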
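Material: CHO cell line with stable XBP1 luciferase reporter; schedule: 16-18 h cell attachment at 37 °C, then 6 h compound exposure; signal: glow luminescence from Steady-Glo reagent; medium: serum-containing F12 medium, 10% FBS; benchmarks: tunicamycin 10 µg/mL and vehicle-only wells; read-out: percent activation relative to tunicamycin reference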
CSC inhib – cancer stem cell viability inhibitors, primary screen, luminescence | cancer stem cell-like cells viability | inhibition, % at 7.5 µM | 1.1% of 300,000 active | AID 2717, 2010; in the data active = inhibition above about 75%; tested in HMLE shEcad cells
SKKanGAS inh – S. pyogenes SKKanGAS growth inhibitors in kanamycin, primary screen, streptokinase expression inhibitor project, SKKanGAS strain, BacTiter-Glo luminescence; 6 h; inhibition, % at 7.5 µM; 1.3% of 300,000 active;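 active = mean replicate score, as percent of positive control median, at least 50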;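 note: strain carries kanamycin resistance gene driven by streptokinase promoter and grows in 40 µg/ml kanamycin; loss of luminescence reflects streptokinase promoter inhibition or plain growth inhibition; 0% = median of DMSO wells and 100% = positive control at its reference dose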
CHOP UPR activ – activators of apoptotic CHOP UPR arm, primary screen, cell-based, CHO-CHOP luciferase reporter, luminescence, uHTS. UPR activation; percent of tunicamycin response over DMSO baseline. activation, % at 10 µM. 0.34% of 330,000 active;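 active = at 10 µM dose, activation of 40% or more, normalized to positive control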;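 note: 100% = tunicamycin at 10 µg/mL and 0% = DMSO alone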
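Test system: CHO-CHOP cells, stable luciferase reporter of PERK-eIF2a-CHOP signalling | Quantity: 500 CHO-CHOP cells per well | Buffer or medium: F12 plus 10% serum | Compound dosing: 10 µM single point, 0.5% DMSO | Schedule: 6 h compound treatment, 37 °C | Signal: Luciferase luminescence | Control set: Tunicamycin high control, DMSO low control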
Mdm2 MdmX PPI – inhibitors of human Mdm2-MdmX association, primary screen, cell-based, luminescence, split luciferase, SaOS-2, uHTS | SaOS-2 split-luciferase Mdm2/MdmX complementation | inhibition, % at 8 µM | 3% of 330,000 active;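 active = inhibition of at least 50% at 8 µM in the primary screen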
Beta cell apopt – inhibitors of cytokine-induced beta cell apoptosis, primary screen, luminescence; INS-1E cytokine-induced death, ATP luminescence, 48 h; percent of positive-control rescue, neutral wells zero; protection from apoptosis, % (no concentration beside the values); 0.8% of 300,000 active;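 active = Every replicate reaches about 75%, or at least half do and their mean reaches it too, limit read from the data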;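 note: 0% = cytokine-treated negative control wells and 100% = positive control rescue; higher means more ATP so stronger rescue from cytokine killing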
Mdm2-MdmX conf – Mdm2-MdmX complex disruptors, retested hits, confirmation, luminescence, single concentration; shares compounds with Mdm2 MdmX PPI; Mdm2-MdmX binding, luminescent assay; inhibition, % at 8 µM; 55% of 10,000 active; AID 489028, 2010; in the data active = inhibition above about 40%
FLuc counter – full-length luciferase signal inhibition, confirmation, counter-screen for Mdm2/MdmX interaction inhibitor project, cell-based, single concentration, SaOS-2; shares compounds with Mdm2 MdmX PPI; SaOS-2 full-length luciferase counterscreen, luminescence; inhibition, % at 8 µM; 77% of 6,200 active; AID 504607, 2011;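 active = mean inhibition at 8 µM reaching about 37%, which flags the compound as non-specific, limit read from the data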;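 note: p53-null SaOS-2 cells with luciferase driven by a doxycycline-inducible promoter; compound on cells about two nights before reading with doxycycline added after day one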
* marks the source's active call; other numbers are inactive results; / = no result given; + = active, no number.

SMILES | UPR XBP1 act | CSC inhib | SKKanGAS inh | CHOP UPR activ | Mdm2 MdmX PPI | Beta cell apopt | Mdm2-MdmX conf | FLuc counter
O=C(Nc1cccc(-c2cn3ccccc3n2)c1)c1cc2ccccc2oc1=O | 29 | 5 | 4 | 4 | 100* | 9 | 21 | /
CCOC(=O)c1nnc(-c2ccccc2)nc1N1CCSCC1 | 2 | -4 | 8 | -2 | -22 | 1 | / | /
COc1ccc(-c2c(C#N)c(N)nc3c2CCc2ccccc2-3)cc1OC | 6 | 53 | 20 | 1 | 89* | 68 | 85* | 50*
CNc1nc2c(-c3ccc(Cl)cc3)nnn2c2ccccc12 | 4 | 15 | -8 | 1 | 61* | 17 | 42* | 69*
CCn1cc(C(=O)NC2CCCc3c2cnn3-c2cccc(C)c2C)cn1 (stereo unspecified) | -2 | -2 | 0 | 6 | 84* | / | 92* | 37*
Cc1cccc(CNc2ncnc3ccc(-c4ccoc4)cc23)c1 | 0 | 1 | / | 0 | 79* | -16 | 64* | 24
c1ccc(C2=Nn3c(nnc3-c3cc(-c4ccccc4)n[nH]3)SC2)cc1 | 26 | 20 | 24 | 7 | 79* | / | 21 | /
COc1ccc(C2(C)NC(=O)NC2=O)cc1OC (stereo unspecified) | 2 | -15 | -3 | -2 | 10 | / | / | /
CC(=O)c1sc(-c2ccc(Cl)cc2)nc1C | 1 | -7 | -1 | 5 | -21 | 4 | / | /
CC(=O)Nc1ccc(S(=O)(=O)N2CCN(Cc3cccc([N+](=O)[O-])c3)CC2)cc1 | -3 | -6 | -9 | 1 | 15 | / | / | /
COc1ccc(CN2CCN(C3CCC3)CC2CCO)cc1C (stereo unspecified) | -3 | 0 | -6 | 0 | 11 | -4 | / | /
Cc1ccc(Nc2cc(C)nc3ncnn23)cc1 | 1 | 4 | 2 | 1 | 9 | -3 | / | /
COCCCNC(=O)c1cc(-c2cccnc2)nc2ccc(S(=O)(=O)N3CCCCCC3)cc12 | -3 | -3 | -10 | 1 | 14 | -4 | / | /
CCc1cccc(C)c1N=Cc1c(O)c2ccccc2oc1=O | 1 | 13 | 12 | 8 | 27 | 1 | / | /
O=C(CCCN1C(=O)/C(=C/c2cccc(Br)c2)SC1=S)Nc1cccnc1 | -4 | -16 | 19 | 0 | 78* | -9 | 78* | 63*
Cc1nn(C)cc1C(=O)Nc1ccc2c(c1)OCCO2 | -6 | / | -4 | -1 | 8 | -4 | / | /
COc1c2ccoc2nc2c(OC)c(OC[C@@H](O)C(C)(C)O)ccc12 | -5 | -6 | / | 1 | -10 | 3 | / | /
CSc1nc2ccc(Cl)cc2[nH]1 | 3 | 0 | -10 | -1 | -6 | 4 | / | /
CCCS(=O)(=O)N1CCN=C1SCc1cccc(C)c1 | 0 | -4 | -8 | -3 | -15 | -5 | / | /
C=CCOc1c(Br)cc(/C=N/NC(=O)Cc2ccc(C(F)(F)F)cc2[N+](=O)[O-])cc1OC | -2 | -12 | 1 | 4 | 57* | 6 | 6 | /
Cc1cc(NC(=O)CSc2ccccc2)no1 | -2 | -1 | 16 | -3 | 8 | -9 | / | /
COc1ccc(C2=NN(C(=O)COC(=O)c3ccc(S(C)(=O)=O)c([N+](=O)[O-])c3)C(c3ccco3)C2)cc1 (stereo unspecified) | -4 | 96* | / | -1 | 98* | -11 | 91* | 52*
OCC[C@@H]1C[C@H](O)[C@@H](O)[C@@]2(OCCCc3ccccc32)O1 | 2 | 0 | -3 | -1 | 9 | -2 | / | /
O=C(O)CCC(=O)Nc1ccc(Oc2ncnc3cc(Cl)ccc23)nc1 | 5 | -9 | -1 | 0 | 8 | 2 | / | /
CC[C@@H]1CCCCc2ccccc2[C@H](C(=O)C[C@H](O)CC(C)=O)OC1=O | -3 | / | / | 1 | 26 | -11 | / | /
SMILES | UPR XBP1 act | CSC inhib | SKKanGAS inh | CHOP UPR activ | Mdm2 MdmX PPI | Beta cell apopt | Mdm2-MdmX conf | FLuc counter
CCOC(=O)/C(C#N)=C/c1cc(C)n(-c2ccccc2)c1C | -2 | -10 | -9 | 0 | 52* | -5 | 66* | 170*
CC1CC(C)CN(CCCNC(=O)C2CCN(c3ncnc4c3sc3cccc(F)c34)CC2)C1 (stereo unspecified) | -3 | -14 | 1 | -1 | 56* | 5 | 34 | 64*
COc1ccc(-n2nc(C(=O)N(C)C)nc2-c2ccccc2)cc1 | 2 | -5 | -2 | 0 | 14 | -4 | / | /
COc1ccccc1C(=O)NCC(c1ccco1)N1CCc2ccccc21 (stereo unspecified) | 0 | 5 | 15 | 0 | 20 | 3 | / | /
CCCc1cc(=O)n2[nH]cc(-c3ccc(Cl)cc3)c2n1 | -4 | 95* | 85* | 4 | 55* | 80* | 53* | 18
Nc1ncnc2c1C(c1ccccc1)c1c(ccc3ccccc13)O2 (stereo unspecified) | 1 | / | / | 4 | 88* | 0 | 53* | 63*
CO/N=C\CC(=O)Nc1ccc(Oc2ccccc2)cc1 | 7 | 1 | 3 | 3 | 52* | -9 | 63* | 73*
Cc1cccnc1NCc1ccc(O)c2ncccc12 | 13 | 56 | 67* | 22 | 57* | / | 5 | /
O=C(c1cc(-c2ccc(F)cc2)nc2ccccc12)N1CCN(C2CCS(=O)(=O)C2)CC1 (stereo unspecified) | 3 | / | / | 1 | 25 | 10 | / | /
CCN(CC)CCn1c2ccccc2c2nc3ccc([N+](=O)[O-])cc3cc21 | 1 | 40 | 34 | 2 | 78* | 35 | 77* | 57*
O=C1C=C(c2cc3ccccc3s2)C[C@@H](c2ccc3c(c2)OCO3)C1 | 4 | -11 | / | 5 | 67* | -17 | 41* | 101*
